pIC50: −log10 of the molar value.
target: T1, Nitric oxide synthase, inducible (Mus musculus) (UniProt P29477); experiment: Inhibition of iNOS-mediated nitric oxide production in LPS-stimulated mouse RAW 264.7 cells assessed as cell survival at 50 uM pretreated 15 mins before LPS challenge measured after 20 hrs relative to control; assay type: cell-based; settings: not given
T1 sequence (whole entry): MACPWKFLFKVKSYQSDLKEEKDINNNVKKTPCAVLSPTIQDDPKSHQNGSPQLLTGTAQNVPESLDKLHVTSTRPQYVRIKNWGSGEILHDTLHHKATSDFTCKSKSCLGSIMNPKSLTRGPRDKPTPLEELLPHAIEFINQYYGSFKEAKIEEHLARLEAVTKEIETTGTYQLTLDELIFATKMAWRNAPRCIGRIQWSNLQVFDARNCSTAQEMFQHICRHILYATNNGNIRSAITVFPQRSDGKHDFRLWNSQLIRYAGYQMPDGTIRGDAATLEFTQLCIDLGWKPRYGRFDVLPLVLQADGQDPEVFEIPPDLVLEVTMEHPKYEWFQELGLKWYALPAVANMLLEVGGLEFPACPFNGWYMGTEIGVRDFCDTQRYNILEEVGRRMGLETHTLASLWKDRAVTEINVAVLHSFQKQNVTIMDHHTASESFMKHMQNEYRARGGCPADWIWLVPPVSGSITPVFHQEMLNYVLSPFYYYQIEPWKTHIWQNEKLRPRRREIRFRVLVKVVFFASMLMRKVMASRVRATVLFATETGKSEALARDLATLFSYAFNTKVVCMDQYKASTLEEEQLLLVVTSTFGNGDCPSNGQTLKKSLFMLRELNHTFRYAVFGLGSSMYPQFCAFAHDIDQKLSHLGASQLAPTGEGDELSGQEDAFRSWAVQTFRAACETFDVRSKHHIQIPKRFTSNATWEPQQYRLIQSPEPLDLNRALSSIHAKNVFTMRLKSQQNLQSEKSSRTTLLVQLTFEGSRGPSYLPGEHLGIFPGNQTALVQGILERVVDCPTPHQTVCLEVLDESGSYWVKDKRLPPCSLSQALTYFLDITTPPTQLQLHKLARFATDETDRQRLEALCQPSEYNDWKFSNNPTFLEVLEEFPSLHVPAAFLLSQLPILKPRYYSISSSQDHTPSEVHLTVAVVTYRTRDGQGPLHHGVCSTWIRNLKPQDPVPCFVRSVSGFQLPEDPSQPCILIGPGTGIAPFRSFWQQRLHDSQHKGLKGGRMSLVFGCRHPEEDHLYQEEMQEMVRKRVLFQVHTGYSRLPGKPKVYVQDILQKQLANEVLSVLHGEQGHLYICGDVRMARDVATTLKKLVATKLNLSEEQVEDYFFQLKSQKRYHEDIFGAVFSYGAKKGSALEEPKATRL
Outline: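 RAW 264.7 cells were incubated at 37°C, 5% CO2 for 24 h. They were then exposed to compound for 15 min before LPS (1 μg/mL) was added for 20 h. Cytotoxicity was measured by SRB staining under the same conditions. Survival is expressed as % relative to vehicle-treated controls at 50 μM.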

In order of rising Survival:
1. COC(=O)[C@H]1Cc2c([nH]c3ccccc23)CN1Cc1ccc(O)cc1  87.3%
2. COC(=O)[C@@H]1Cc2c([nH]c3ccccc23)CN1S(=O)(=O)c1ccc(Br)cc1  89.2%
3. COC(=O)[C@@H]1Cc2c([nH]c3ccccc23)CN1S(C)(=O)=O  91.9%
4. CS(=O)(=O)N1Cc2[nH]c3ccccc3c2C[C@@H]1C(=O)O  93.1%
5. O=C(O)[C@@H]1Cc2c([nH]c3ccccc23)CN1 [CYCLOMETHYLTRYPTOPHAN]  100%

target: NAD(P)H dehydrogenase [quinone] 1 (Mus musculus) (UniProt Q64669); experiment: Induction of quinone reductase 1 activity in mouse Hepa-1c1c7 cells assessed as cell survival at 50 uM by MTT assay relative to control; assay type: cell-based; settings: not given
Sequence (Q64669 whole entry): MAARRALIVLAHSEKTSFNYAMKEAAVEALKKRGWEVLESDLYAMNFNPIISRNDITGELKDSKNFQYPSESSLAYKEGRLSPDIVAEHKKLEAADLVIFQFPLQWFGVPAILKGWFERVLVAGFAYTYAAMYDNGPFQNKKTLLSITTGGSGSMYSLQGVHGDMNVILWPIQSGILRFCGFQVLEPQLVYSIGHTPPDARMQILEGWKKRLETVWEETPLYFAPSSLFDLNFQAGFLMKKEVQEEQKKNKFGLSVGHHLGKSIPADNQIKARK

In order of rising Survival:
1. COC(=O)[C@@H]1Cc2c([nH]c3ccccc23)CN1S(=O)(=O)c1ccc(Br)cc1  36.4%
2. CS(=O)(=O)N1Cc2[nH]c3ccccc3c2C[C@@H]1C(=O)O  80.6%
3. COC(=O)[C@@H]1Cc2c([nH]c3ccccc23)CN1S(C)(=O)=O  85.8%
4. COC(=O)[C@H]1Cc2c([nH]c3ccccc23)CN1Cc1ccc(O)cc1  98.6%
5. O=C(O)[C@@H]1Cc2c([nH]c3ccccc23)CN1 [CYCLOMETHYLTRYPTOPHAN]  99.2%

target: NAD(P)H dehydrogenase [quinone] 1 (Mus musculus) (UniProt Q64669); experiment: Induction of quinone reductase 1 activity in mouse Hepa-1c1c7 cells at 50 uM by MTT assay relative to untreated control; assay type: cell-based; settings: not given
Outline: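 Hepa 1c1c7 murine hepatoma cells treated with compound at 50 μM. QR1 measured by NADPH-dependent, menadiol-mediated reduction of MTT to formazan. Protein measured by crystal violet staining of identical plates. Specific activity is nmol formazan per mg protein per min. Induction ratio is treated versus DMSO-treated control.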

In order of rising Ratio:
1. COC(=O)[C@@H]1Cc2c([nH]c3ccccc23)CN1S(=O)(=O)c1ccc(Br)cc1  0.2
2. O=C(O)[C@@H]1Cc2c([nH]c3ccccc23)CN1 [CYCLOMETHYLTRYPTOPHAN]  1.1
3. COC(=O)[C@@H]1Cc2c([nH]c3ccccc23)CN1S(C)(=O)=O  1.6
4. COC(=O)[C@H]1Cc2c([nH]c3ccccc23)CN1Cc1ccc(O)cc1  1.8
5. CS(=O)(=O)N1Cc2[nH]c3ccccc3c2C[C@@H]1C(=O)O  1.9

target: T2, Aromatase (Homo sapiens, UniProt P11511); experiment: Inhibition of aromatase at 50 uM after 10 mins preincubation by plate reader relative to control; settings: not given
T2 sequence (P11511 whole entry): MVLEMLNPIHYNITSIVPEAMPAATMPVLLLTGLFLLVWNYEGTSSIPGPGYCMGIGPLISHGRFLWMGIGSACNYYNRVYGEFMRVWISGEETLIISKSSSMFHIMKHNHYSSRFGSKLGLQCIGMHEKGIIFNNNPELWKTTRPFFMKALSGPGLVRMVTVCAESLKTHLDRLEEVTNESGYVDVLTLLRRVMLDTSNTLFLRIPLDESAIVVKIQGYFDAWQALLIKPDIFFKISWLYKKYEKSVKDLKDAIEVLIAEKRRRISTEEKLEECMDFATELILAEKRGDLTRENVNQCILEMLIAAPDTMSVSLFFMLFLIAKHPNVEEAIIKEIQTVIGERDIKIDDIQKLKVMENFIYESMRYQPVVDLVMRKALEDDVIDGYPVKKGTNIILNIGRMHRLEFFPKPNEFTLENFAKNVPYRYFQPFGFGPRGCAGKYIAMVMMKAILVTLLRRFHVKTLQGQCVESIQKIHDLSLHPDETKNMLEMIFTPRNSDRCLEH
Outline: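 CYP19 enzyme. Compound pre-incubated 10 min with an NADPH-regenerating system (NADP+, glucose 6-phosphate, G6PDH, MgCl2, albumin) in 50 mM potassium phosphate pH 7.4. Enzyme and 0.4 μM dibenzylfluorescein substrate then added, 30 min at 37 °C. Quenched with 2 N NaOH and incubated a further 2 h at 37 °C. Fluorescence read at ex 485/em 530 nm. Compound tested at 50 μM.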

In order of rising inhibition at 50 µM:
1. O=C(O)[C@@H]1Cc2c([nH]c3ccccc23)CN1 [CYCLOMETHYLTRYPTOPHAN]  20.7%
2. COC(=O)[C@@H]1Cc2c([nH]c3ccccc23)CN1S(C)(=O)=O  30.5%
3. CS(=O)(=O)N1Cc2[nH]c3ccccc3c2C[C@@H]1C(=O)O  30.7%
4. COC(=O)[C@@H]1Cc2c([nH]c3ccccc23)CN1S(=O)(=O)c1ccc(Br)cc1  36.7%
5. COC(=O)[C@H]1Cc2c([nH]c3ccccc23)CN1Cc1ccc(O)cc1  38.7%

system: MCF7; experiment: Antiproliferative activity against human MCF7 cells assessed as survival at 50 uM after 72 hrs by SRB assay relative to control; assay type: functional; settings: MCF7, 72 h, read-out: Survival
Outline: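 MCF7 cells (1 × 10^4 per well) were plated onto compound and kept at 37°C, 5% CO2 for 72 h. Cells were fixed in 10% TCA for 30 min and stained with 0.4% SRB in 1% acetic acid for 30 min. Bound dye was dissolved in 10 mM Tris (pH 10.0) and read at 515 nm. Survival is given as % of DMSO-treated controls, screened at 50 μM.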

In order of falling viability at 50 µM:
1. COC(=O)[C@H]1Cc2c([nH]c3ccccc23)CN1Cc1ccc(O)cc1  100%
2. CS(=O)(=O)N1Cc2[nH]c3ccccc3c2C[C@@H]1C(=O)O  88.7%
3. COC(=O)[C@@H]1Cc2c([nH]c3ccccc23)CN1S(C)(=O)=O  72.5%
4. COC(=O)[C@@H]1Cc2c([nH]c3ccccc23)CN1S(=O)(=O)c1ccc(Br)cc1  -2.1%

target: T3, Nitric oxide synthase, inducible (Mus musculus, UniProt P29477); experiment: Inhibition of iNOS-mediated nitric oxide production in LPS-stimulated mouse RAW 264.7 cells pretreated 15 mins before LPS challenge measured after 20 hrs relative to control; assay type: cell-based; settings: not given
T3 sequence (P29477 whole entry): T1 sequence (whole entry)
Outline: (§1)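 RAW 264.7 cells cultured 24 h at 37°C, then given serially diluted compounds for 15 min before LPS (1 μg/mL) for 20 h. Nitrite in the medium measured with Griess reagent at 540 nm against a sodium nitrite standard curve. Cytotoxicity checked by SRB under the same conditions.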

In order of rising pIC50:
1. COC(=O)[C@H]1Cc2c([nH]c3ccccc23)CN1Cc1ccc(O)cc1  4.43
2. COC(=O)[C@@H]1Cc2c([nH]c3ccccc23)CN1S(=O)(=O)c1ccc(Br)cc1  4.64

system: HEK293; experiment: Inhibition of TNF-alpha-induced NFkappaB activation in human HEK293 cells assessed as cell survival at 50 uM after 6 hrs by luciferase assay relative to control; assay type: cell-based; settings: not given

In order of falling Survival:
1. COC(=O)[C@@H]1Cc2c([nH]c3ccccc23)CN1S(=O)(=O)c1ccc(Br)cc1  186%
2. CS(=O)(=O)N1Cc2[nH]c3ccccc3c2C[C@@H]1C(=O)O  178%
3. COC(=O)[C@@H]1Cc2c([nH]c3ccccc23)CN1S(C)(=O)=O  153%
4. COC(=O)[C@H]1Cc2c([nH]c3ccccc23)CN1Cc1ccc(O)cc1  122%
5. O=C(O)[C@@H]1Cc2c([nH]c3ccccc23)CN1 [CYCLOMETHYLTRYPTOPHAN]  103%

system: HEK293; experiment: Inhibition of TNF-alpha-induced NFkappaB activation in human HEK293 cells at 50 uM after 6 hrs by luciferase assay relative to control; assay type: cell-based; settings: not given
Outline: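 Cells incubated 6 h with TNFα plus test compound, then luciferase activity measured. Results expressed as percent of TNFα-treated control. Screening concentration 50 μM.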

In order of rising inhibition:
1. CS(=O)(=O)N1Cc2[nH]c3ccccc3c2C[C@@H]1C(=O)O  -2.3%
2. O=C(O)[C@@H]1Cc2c([nH]c3ccccc23)CN1 [CYCLOMETHYLTRYPTOPHAN]  4.6%
3. COC(=O)[C@@H]1Cc2c([nH]c3ccccc23)CN1S(=O)(=O)c1ccc(Br)cc1  32.8%
4. COC(=O)[C@H]1Cc2c([nH]c3ccccc23)CN1Cc1ccc(O)cc1  33.5%
5. COC(=O)[C@@H]1Cc2c([nH]c3ccccc23)CN1S(C)(=O)=O  38.6%

target: T1, Nitric oxide synthase, inducible (Mus musculus); experiment: Inhibition of iNOS-mediated nitric oxide production in LPS-stimulated mouse RAW 264.7 cells at 50 uM pretreated 15 mins before LPS challenge measured after 20 hrs relative to control; assay type: cell-based; settings: not given; outline: as §1

In order of rising inhibition:
1. O=C(O)[C@@H]1Cc2c([nH]c3ccccc23)CN1 [CYCLOMETHYLTRYPTOPHAN]  2%
2. CS(=O)(=O)N1Cc2[nH]c3ccccc3c2C[C@@H]1C(=O)O  5%
3. COC(=O)[C@@H]1Cc2c([nH]c3ccccc23)CN1S(C)(=O)=O  10.6%
4. COC(=O)[C@H]1Cc2c([nH]c3ccccc23)CN1Cc1ccc(O)cc1  63.7%
5. COC(=O)[C@@H]1Cc2c([nH]c3ccccc23)CN1S(=O)(=O)c1ccc(Br)cc1  70.6%
